Among the data in ChEMBL document CHEMBL6134769, “Discovery of N-substituted-2-oxoindolin benzoylhydrazines as c-MET/SMO modulators in EGFRi-resistant non-small cell lung cancer” (RSC Med Chem, 2025) are inhibition values, retold here.

Test [1] deals with Vascular endothelial growth factor receptor 2 (Homo sapiens) (UniProt P35968). Description: Inhibition of human N-terminal GST-fused KDR cytoplasmic domain (790 to 1356 (end)residues) expressed in baculovirus expression system at 20 uM measured after 1 hr in presence of peptide substrate and ATP by off-chip mobility shift assay relative to control. Put shortly: (§1)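 Off-chip mobility shift assay. Product and substrate peptides were separated; activity was taken as P/(P+S). Complete reaction was set as 0% inhibition and enzyme-free background as 100%. Run in triplicate, mean ± SD.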

The species named for the next test is Homo sapiens. Briefly: Inhibition of human full-length N-terminal His-tagged ABL (2 to 1130 (end)residues) expressed in baculovirus expression system at 20 uM measured after 1 hr in presence of peptide substrate and ATP by off-chip mobility shift assay relative to control. Put shortly:
as §1

The target of test [2] is Tyrosine-protein kinase Lck (Homo sapiens) (UniProt P06239). Briefly: Inhibition of human full-length N-terminal GST-fused LCK (1 to 509 (end)residues) expressed in baculovirus expression system at 20 uM measured after 1 hr in presence of peptide substrate and ATP by off-chip mobility shift assay relative to control. The method, boiled down: as §1
Test [3] has as its target Receptor-type tyrosine-protein kinase FLT3 (Homo sapiens) (UniProt P36888). Briefly: Inhibition of human N-terminal GST-fused FLT3 cytoplasmic domain (564 to 993 (end)residues) expressed in baculovirus expression system at 20 uM measured after 1 hr in presence of peptide substrate and ATP by off-chip mobility shift assay relative to control. Put shortly:
as §1

Test [4] deals with Platelet-derived growth factor receptor alpha (Homo sapiens) (UniProt P16234). Description: Inhibition of human N-terminal GST-fused PDGFRalpha cytoplasmic domain (550 to 1089 (end)residues) expressed in baculovirus expression system at 20 uM measured after 1 hr in presence of peptide substrate and ATP by off-chip mobility shift assay relative to control. The method, boiled down:
as §1

Test [5] concerns the target T1, Tyrosine-protein kinase JAK3 (Homo sapiens) (UniProt P52333).
T1 sequence (whole entry): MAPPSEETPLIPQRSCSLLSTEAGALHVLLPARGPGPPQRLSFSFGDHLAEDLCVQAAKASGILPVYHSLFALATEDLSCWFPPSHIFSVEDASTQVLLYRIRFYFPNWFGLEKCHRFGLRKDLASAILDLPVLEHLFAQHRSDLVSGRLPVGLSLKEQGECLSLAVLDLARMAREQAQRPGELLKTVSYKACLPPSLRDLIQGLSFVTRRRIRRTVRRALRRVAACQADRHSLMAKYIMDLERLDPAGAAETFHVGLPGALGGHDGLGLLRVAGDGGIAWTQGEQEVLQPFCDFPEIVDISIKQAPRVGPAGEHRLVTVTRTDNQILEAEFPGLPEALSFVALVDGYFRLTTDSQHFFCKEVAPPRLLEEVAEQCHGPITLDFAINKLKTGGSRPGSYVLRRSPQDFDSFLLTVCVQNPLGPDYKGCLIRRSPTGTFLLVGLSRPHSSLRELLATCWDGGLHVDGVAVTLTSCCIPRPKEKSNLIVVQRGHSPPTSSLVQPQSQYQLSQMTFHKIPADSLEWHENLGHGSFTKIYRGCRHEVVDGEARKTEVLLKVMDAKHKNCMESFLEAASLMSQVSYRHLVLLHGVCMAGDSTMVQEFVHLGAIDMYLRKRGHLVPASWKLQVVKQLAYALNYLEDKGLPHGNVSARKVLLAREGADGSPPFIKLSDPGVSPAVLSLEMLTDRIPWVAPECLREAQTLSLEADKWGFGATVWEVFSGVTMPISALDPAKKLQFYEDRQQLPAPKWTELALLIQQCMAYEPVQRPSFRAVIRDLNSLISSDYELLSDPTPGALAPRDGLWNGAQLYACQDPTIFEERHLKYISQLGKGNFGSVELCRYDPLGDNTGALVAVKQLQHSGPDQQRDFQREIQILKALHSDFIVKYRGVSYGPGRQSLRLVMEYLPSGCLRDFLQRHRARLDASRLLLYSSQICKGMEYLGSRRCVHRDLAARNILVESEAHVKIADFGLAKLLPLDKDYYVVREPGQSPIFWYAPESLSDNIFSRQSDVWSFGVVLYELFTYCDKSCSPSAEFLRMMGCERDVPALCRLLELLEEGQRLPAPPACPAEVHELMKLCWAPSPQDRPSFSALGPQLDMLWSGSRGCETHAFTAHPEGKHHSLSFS
Description: Inhibition of human N-terminal His-tagged JAK3 catalytic domain (795 to 1124 (end)residues) expressed in baculovirus expression system at 20 uM measured after 1 hr in presence of peptide substrate and ATP by off-chip mobility shift assay relative to control. The method, boiled down: as §1

The target of test [6] is Insulin-like growth factor 1 receptor (Homo sapiens) (UniProt P08069). Briefly: Inhibition of human N-terminal GST-fused IGF1R cytoplasmic domain (959 to 1367 (end)residues) expressed in baculovirus expression system at 20 uM measured after 1 hr in presence of peptide substrate and ATP by off-chip mobility shift assay relative to control. The method, boiled down: as §1

For test [7], the target named is Protein-tyrosine kinase 2-beta (Homo sapiens) (UniProt Q14289). Briefly: Inhibition of human full-length N-terminal GST-fused PYK2 (1 to 967 (end)residues) expressed in baculovirus expression system at 20 uM measured after 1 hr in presence of peptide substrate and ATP by off-chip mobility shift assay relative to control. Put shortly:
as §1

The target in another test is Protein smoothened (Homo sapiens, UniProt Q99835). Description: Inhibition of SMO in human PC9-OR cells assessed as reduction in GLI1 expression at antiproliferative IC50 measured after 72 hrs by Western blot analysis. It is filed as functional, cell-based. (A western blot detects proteins with antibodies after separation by electrophoresis.)
Test [8] addresses Ephrin type-A receptor 2 (Homo sapiens) (UniProt P29317). Description: Inhibition of EPHA2 (unknown origin) at 20 uM measured after 1 hr in presence of peptide substrate and ATP by off-chip mobility shift assay relative to control. Put shortly:
as §1

Active and inactive are the calls of the source. The calls are words filed in the database; no cut-off is given here.

Chain of Receptor-type tyrosine-protein kinase FLT3 (Homo sapiens) (P36888 whole entry, the tested form may be a part): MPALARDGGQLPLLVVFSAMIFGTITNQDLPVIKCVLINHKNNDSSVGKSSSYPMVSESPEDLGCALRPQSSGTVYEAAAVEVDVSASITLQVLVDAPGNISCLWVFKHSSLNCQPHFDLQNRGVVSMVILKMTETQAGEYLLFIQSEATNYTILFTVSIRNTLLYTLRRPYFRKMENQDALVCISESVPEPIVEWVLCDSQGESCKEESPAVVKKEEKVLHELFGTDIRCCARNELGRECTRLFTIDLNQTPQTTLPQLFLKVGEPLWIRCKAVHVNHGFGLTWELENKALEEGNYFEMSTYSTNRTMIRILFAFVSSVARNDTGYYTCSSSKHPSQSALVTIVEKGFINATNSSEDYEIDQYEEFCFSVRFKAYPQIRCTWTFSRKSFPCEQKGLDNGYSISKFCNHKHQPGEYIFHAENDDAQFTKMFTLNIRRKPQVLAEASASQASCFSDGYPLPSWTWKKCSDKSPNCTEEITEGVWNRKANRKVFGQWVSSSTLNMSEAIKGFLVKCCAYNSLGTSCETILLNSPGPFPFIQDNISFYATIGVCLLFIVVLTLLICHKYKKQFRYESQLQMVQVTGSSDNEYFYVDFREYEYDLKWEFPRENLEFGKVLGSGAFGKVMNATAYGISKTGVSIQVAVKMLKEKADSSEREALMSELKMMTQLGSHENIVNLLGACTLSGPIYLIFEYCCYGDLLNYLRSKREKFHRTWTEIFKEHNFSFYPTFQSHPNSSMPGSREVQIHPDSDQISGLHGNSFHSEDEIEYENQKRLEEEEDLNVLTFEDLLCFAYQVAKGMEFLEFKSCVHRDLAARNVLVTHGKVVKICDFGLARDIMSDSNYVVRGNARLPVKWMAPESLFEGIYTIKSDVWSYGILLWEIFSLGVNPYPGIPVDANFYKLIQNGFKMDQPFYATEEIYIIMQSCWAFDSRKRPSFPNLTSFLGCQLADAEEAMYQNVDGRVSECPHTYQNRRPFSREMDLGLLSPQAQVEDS
Chain of Protein smoothened (Q99835 whole entry): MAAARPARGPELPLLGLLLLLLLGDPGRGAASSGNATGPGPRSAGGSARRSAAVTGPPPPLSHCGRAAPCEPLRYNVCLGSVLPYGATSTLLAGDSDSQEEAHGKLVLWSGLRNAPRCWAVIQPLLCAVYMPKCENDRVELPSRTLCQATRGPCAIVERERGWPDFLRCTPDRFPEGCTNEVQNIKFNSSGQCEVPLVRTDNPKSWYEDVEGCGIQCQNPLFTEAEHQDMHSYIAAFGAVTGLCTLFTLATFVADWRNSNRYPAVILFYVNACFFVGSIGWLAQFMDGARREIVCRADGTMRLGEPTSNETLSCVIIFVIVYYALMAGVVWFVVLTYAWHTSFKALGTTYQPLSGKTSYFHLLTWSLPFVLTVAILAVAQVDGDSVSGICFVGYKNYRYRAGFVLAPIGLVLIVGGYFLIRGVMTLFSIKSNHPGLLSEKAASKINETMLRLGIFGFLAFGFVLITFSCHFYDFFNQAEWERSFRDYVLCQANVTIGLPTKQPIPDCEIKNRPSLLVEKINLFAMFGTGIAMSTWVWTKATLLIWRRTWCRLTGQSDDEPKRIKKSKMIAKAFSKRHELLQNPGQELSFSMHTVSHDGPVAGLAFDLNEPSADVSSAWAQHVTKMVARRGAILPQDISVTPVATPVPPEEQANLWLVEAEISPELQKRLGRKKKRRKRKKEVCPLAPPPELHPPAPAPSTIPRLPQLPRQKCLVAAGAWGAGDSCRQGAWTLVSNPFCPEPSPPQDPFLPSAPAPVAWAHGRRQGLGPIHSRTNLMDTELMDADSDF
Chain of Insulin-like growth factor 1 receptor (Homo sapiens) (P08069 31-736 limits assumed): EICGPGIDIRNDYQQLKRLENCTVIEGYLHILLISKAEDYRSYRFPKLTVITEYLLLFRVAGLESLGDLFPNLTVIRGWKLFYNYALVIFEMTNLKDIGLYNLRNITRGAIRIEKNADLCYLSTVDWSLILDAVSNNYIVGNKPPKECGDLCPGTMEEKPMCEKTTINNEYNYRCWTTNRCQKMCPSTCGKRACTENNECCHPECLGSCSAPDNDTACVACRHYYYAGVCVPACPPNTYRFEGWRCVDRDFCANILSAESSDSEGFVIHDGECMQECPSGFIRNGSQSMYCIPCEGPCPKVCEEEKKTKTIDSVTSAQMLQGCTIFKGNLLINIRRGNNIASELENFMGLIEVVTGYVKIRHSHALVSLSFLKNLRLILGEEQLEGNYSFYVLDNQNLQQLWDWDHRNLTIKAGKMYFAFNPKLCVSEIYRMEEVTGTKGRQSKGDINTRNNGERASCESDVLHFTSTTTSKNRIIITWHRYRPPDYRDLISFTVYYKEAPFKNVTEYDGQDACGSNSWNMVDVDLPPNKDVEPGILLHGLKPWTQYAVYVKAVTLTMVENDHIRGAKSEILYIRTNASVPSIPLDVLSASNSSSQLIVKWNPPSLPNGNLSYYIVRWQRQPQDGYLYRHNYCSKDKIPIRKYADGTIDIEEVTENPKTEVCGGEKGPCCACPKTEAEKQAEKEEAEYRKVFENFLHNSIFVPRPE
Chain of Insulin-like growth factor 1 receptor (Homo sapiens) (P08069 741-1367 limits assumed): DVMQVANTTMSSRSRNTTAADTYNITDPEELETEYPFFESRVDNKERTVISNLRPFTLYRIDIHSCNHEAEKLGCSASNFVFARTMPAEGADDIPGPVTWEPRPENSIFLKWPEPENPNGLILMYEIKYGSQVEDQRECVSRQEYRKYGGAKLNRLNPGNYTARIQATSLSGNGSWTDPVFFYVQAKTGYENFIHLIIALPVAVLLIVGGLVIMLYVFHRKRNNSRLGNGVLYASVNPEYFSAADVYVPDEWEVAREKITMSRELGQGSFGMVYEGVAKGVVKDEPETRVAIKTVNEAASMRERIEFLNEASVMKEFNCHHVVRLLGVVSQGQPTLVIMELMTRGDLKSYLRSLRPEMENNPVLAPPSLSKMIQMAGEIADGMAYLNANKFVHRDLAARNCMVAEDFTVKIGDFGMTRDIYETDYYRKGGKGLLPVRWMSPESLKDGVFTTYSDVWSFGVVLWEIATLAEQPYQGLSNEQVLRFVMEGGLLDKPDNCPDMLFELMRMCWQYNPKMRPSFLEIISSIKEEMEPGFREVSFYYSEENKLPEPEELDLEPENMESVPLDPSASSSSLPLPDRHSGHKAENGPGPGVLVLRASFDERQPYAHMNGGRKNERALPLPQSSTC
Chain of Ephrin type-A receptor 2 (Homo sapiens) (P29317 whole entry): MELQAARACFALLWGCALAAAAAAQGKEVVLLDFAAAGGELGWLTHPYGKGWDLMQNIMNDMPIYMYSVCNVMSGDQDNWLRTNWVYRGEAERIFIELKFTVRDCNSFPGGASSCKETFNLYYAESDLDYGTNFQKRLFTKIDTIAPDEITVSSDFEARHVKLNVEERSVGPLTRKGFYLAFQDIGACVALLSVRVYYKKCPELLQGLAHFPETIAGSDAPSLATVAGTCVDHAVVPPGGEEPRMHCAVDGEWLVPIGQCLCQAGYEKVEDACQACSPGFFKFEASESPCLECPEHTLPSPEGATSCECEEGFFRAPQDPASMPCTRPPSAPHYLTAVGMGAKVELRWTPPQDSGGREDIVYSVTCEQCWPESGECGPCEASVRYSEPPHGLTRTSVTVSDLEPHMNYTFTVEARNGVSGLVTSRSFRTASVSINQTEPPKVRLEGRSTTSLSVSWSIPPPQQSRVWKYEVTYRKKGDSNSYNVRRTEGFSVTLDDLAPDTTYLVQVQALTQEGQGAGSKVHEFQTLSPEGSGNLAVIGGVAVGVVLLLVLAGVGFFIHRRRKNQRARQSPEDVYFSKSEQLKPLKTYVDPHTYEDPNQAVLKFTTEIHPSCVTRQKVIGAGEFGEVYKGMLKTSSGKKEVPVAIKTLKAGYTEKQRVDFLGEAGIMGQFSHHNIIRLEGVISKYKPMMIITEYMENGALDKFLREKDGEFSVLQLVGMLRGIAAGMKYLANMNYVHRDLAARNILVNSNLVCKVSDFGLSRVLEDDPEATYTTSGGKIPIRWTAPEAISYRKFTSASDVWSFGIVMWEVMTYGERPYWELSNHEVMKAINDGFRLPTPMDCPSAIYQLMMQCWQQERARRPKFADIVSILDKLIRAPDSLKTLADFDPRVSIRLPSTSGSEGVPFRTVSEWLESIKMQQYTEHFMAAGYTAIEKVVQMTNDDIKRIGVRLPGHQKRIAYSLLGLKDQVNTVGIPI
Chain of Tyrosine-protein kinase Lck (Homo sapiens) (P06239 2-509 limits assumed): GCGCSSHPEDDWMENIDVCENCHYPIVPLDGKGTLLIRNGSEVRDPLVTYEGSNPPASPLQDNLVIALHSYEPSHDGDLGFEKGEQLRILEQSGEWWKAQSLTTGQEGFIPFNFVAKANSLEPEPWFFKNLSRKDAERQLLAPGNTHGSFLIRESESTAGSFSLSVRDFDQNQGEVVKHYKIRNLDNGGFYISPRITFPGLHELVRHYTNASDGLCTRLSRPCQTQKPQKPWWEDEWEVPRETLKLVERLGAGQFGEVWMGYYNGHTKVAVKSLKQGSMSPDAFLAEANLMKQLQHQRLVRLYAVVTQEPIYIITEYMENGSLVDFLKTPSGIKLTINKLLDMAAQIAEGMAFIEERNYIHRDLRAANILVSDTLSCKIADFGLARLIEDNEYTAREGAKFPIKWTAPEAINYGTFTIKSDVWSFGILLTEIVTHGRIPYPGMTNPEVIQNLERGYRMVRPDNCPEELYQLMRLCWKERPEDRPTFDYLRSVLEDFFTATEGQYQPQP

In general, inhibition refers to the drop in the measured response relative to a control, in per cent. `O=C(CN1C(=O)/C(=N\NC(=O)c2cc(Br)ccc2O)c2c(Br)cccc21)Nc1ccc([N+](=O)[O-])cc1`: the inhibition in test [1] was 61.2%; in the test filed under Homo sapiens it was 67.9%; in test [2], 66.8%; in test [3], 55.8%; in test [4] it was 63.3%; in [5] it was 78.9%. Moreover, the inhibition in [6] worked out at 66%; in test [7], 45.1%; in test [8], 71.5%. Also, the inhibition entry on Protein smoothened is “Active”.
On to `Cc1ccc(NC(=O)CN2C(=O)/C(=N\NC(=O)c3cc(Br)ccc3O)c3ccc(Cl)cc32)cc1`, for which the inhibition in test [1] is 66.6%; in test [2], 71.5%; in [3] it was 71.9%; in test [4], 56.5%; in test [5], 76.6%; in test [6], 55.3%. The inhibition in [7] came to 49.7%; in [8], 62.5%. The inhibition result on Protein smoothened is “Active”.
Consider `Cc1ccc(NC(=O)CN2C(=O)/C(=N\NC(=O)c3cc(Br)ccc3O)c3ccc(Br)cc32)cc1`, for which the inhibition in [1] is 63.5%; in the test listed under Homo sapiens, 63.5%; in [2], 69.3%; in [3] it was 72.6%; in test [4], 56.7%; in test [5] it was 72.4%. Also, the inhibition in [6] was 54%; in test [7], 48.5%; in test [8], 69.2%. Besides, the inhibition result at Protein smoothened was “Active”.
`Cc1ccc(NC(=O)CN2C(=O)/C(=N\NC(=O)c3cc(Br)ccc3O)c3ccccc32)cc1`: the inhibition in test [1] turned out to be 81.4%; in the test listed under Homo sapiens it was 74.9%; in [2], 84.8%; in [3], 89.7%; in test [4], 76.2%; in test [5], 83.8%. The inhibition in [6] was 80.2%; in test [7], 49.9%; in [8] it was 95%. For the same compound, the inhibition result on Protein smoothened is “Active”.
